This note sets out measurements from ChEMBL document CHEMBL1926657, “Novel bioactive metabolites of dipyrone (metamizol)” (Bioorg Med Chem, 2012).

The source made the active and inactive calls. No cut-off for these calls is given here. Where only a bound is given, the exact number is not on record here.

A short description of data set [1]: Prodrug activation in C57BL/6 mouse CSF assessed as formation of arachidonoyl-4-methylaminoantipyrin at 600 mg/kg, po administered daily measured after 48 hrs. The format is organism-based, Cerebrospinal fluid. Further details: dose 600 mg/kg, route oral. The note with it: in vivo. Summed up:
(§1)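 Dipyrone was given in the drinking water, and mice were killed on day 2 (48 h) or day 5 (120 h) under isoflurane. Tissue was extracted with diisopropyl ether/ethyl acetate 1:3, dried and taken up in acetonitrile/water 9:1. The amides were measured by LC-MS/MS on a C18 column. Semi-quantification used external calibration with 10, 100 and 1000 pg standards.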

The subject of data set [2] is Brain. Description: Prodrug activation in FAAH wild type C57BL/6 mouse brain assessed as formation of arachidonoyl-4-aminoantipyrin at 600 mg/kg, po administered daily measured after 48 hrs. It counts as organism-based. Set-up: dose 600 mg/kg, route oral. The note with it: in vivo. Summed up: as §1
The subject of data set [3] is Brain. Description: Prodrug activation in FAAH wild type C57BL/6 mouse brain assessed as formation of arachidonoyl-4-methylaminoantipyrin at 600 mg/kg, po administered daily measured after 48 hrs. The format is organism-based. Set-up: dose 600 mg/kg, route oral. The note with it: in vivo. The method, boiled down: as §1
The test system of data set [4] is Brain. Description: Prodrug activation in FAAH wild type C57BL/6 mouse brain assessed as formation of arachidonoyl-4-methylaminoantipyrin at 600 mg/kg, po administered daily measured after 120 hrs. Further details: dose 600 mg/kg, route oral. The format is organism-based. The note with it: in vivo. Summed up: as §1
The test system of data set [5] is Spleen. Description: Prodrug activation in C57BL/6 mouse spleen assessed as formation of arachidonoyl-4-methylaminoantipyrin at 600 mg/kg, po administered daily measured after 120 hrs. The note with it: in vivo. It counts as organism-based. Set-up: dose 600 mg/kg, route oral. The method, boiled down: as §1
A short description of data set [6]: Prodrug activation in C57BL/6 mouse CSF assessed as formation of arachidonoyl-4-aminoantipyrin at 600 mg/kg, po administered daily measured after 48 hrs. It counts as organism-based, Cerebrospinal fluid. Set-up: dose 600 mg/kg, route oral. The note with it: in vivo. The method, boiled down: as §1
For data set [7], the system named is Spleen. Description: Prodrug activation in C57BL/6 mouse spleen assessed as formation of arachidonoyl-4-methylaminoantipyrin at 600 mg/kg, po administered daily measured after 48 hrs. It counts as organism-based. Set-up: dose 600 mg/kg, route oral. The note with it: in vivo. Summed up:
as §1

Data set [8] deals with Spleen. Description: Prodrug activation in C57BL/6 mouse spleen assessed as formation of arachidonoyl-4-aminoantipyrin at 600 mg/kg, po administered daily measured after 120 hrs. It counts as organism-based. The note with it: in vivo. Set-up: dose 600 mg/kg, route oral. The method, boiled down: as §1
Data set [9] relates to Spleen. Description: Prodrug activation in C57BL/6 mouse spleen assessed as formation of arachidonoyl-4-aminoantipyrin at 600 mg/kg, po administered daily measured after 48 hrs. The format is organism-based. Set-up: dose 600 mg/kg, route oral. The note with it: in vivo. Summed up: as §1
Data set [10] in a line: Prodrug activation in C57BL/6 mouse CSF assessed as formation of arachidonoyl-4-methylaminoantipyrin at 600 mg/kg, po administered daily measured after 120 hrs. Set-up: dose 600 mg/kg, route oral. The format is organism-based, Cerebrospinal fluid. The note with it: in vivo. The method, boiled down:
as §1

The nature of data set [11]: Prodrug activation in C57BL/6 mouse CSF assessed as formation of arachidonoyl-4-aminoantipyrin at 600 mg/kg, po administered daily measured after 120 hrs. The format is organism-based, Cerebrospinal fluid. Set-up: dose 600 mg/kg, route oral. The note with it: in vivo. The method, boiled down:
as §1

The test system of data set [12] is Brain. The experiment in a line: Prodrug activation in FAAH wild type C57BL/6 mouse brain assessed as formation of arachidonoyl-4-aminoantipyrin at 600 mg/kg, po administered daily measured after 120 hrs. It counts as organism-based. Set-up: dose 600 mg/kg, route oral. The note with it: in vivo. Summed up:
as §1

For data set [13], the species on record is Mus musculus. Description: Inhibition of PGE2 production in LPS-stimulated COX-1 knockout C57BL/6 mouse brain homogenate at 0.8 uM measured after 6 hrs. It counts as functional. The method, boiled down:
(§2)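 COX-1−/− or COX-2−/− mice injected i.p. with LPS 50 µg kg−1; brains taken 6 h later and homogenised in Tris pH 7.4/phenol/protease-inhibitor buffer. COX activity measured with inhibitor or vehicle: 150 µM arachidonic acid, 37°C, 5 min, formic acid stop to pH 2.5. PGE2 extracted in ethyl acetate/hexane and measured by GC-MS/MS.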

Data set [14] is filed under the species Mus musculus. The experiment in a line: Inhibition of PGE2 production in LPS-stimulated COX-2 knockout C57BL/6 mouse brain homogenate measured after 6 hrs. The format is functional. The note with it: C57BL/6, Brain. The method, boiled down:
as §2

The species entered for data set [15] is Mus musculus. Description: Inhibition of PGE2 production in LPS-stimulated COX-1 knockout C57BL/6 mouse brain homogenate measured after 6 hrs. The format is functional. The note with it: C57BL/6, Brain. The method, boiled down: as §2
The species named for data set [16] is Mus musculus. Description: (§3) Inhibition of COX-mediated PGE2 production in C57BL/6 mouse brain homogenate. The format is tissue-based. Summed up:
(§4)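 Mouse brain homogenate (20 µg) made on ice in 50 mM Tris pH 7.4 with 1 mM phenol and protease inhibitors, then incubated with inhibitor or vehicle. Reaction started with 150 µM arachidonic acid at 37°C, stopped after 5 min by acidifying to pH 2.5 with 1% formic acid. Prostanoids extracted in ethyl acetate/hexane (7:1), and PGE2 or 6-keto-PGF1α quantified by GC-MS/MS.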

The nature of data set [17]: as §3. It counts as tissue-based. Summed up:
as §4

The species entered for data set [18] is Mus musculus. The experiment in a line: (§5) Inhibition of COX-mediated 6-keto-PGF1alpha production in C57BL/6 mouse brain homogenate. It counts as tissue-based. Summed up:
as §4

Data set [19] in a line: as §5. The format is tissue-based. The method, boiled down:
as §4

The target of data set [20] is Cannabinoid receptor 2 (Homo sapiens, UniProt P34972). The experiment in a line: Displacement of [3H]CP-55940 from human recombinant CB2 receptor expressed in HEK cells. The format is cell-based, HEK293. For orientation: Displacement assays read how much labelled ligand stays bound in the presence of the test substance.
The nature of data set [21]: Inhibition of COX-mediated PGE2 production in C57BL/6 mouse brain homogenate measured after 6 hrs in presence of FAAH inhibitor URB532. It counts as tissue-based.
For data set [22], the target named is Cannabinoid receptor 1 (Homo sapiens, UniProt P21554). The experiment in a line: Displacement of [3H]CP-55940 from human recombinant CB1 receptor expressed in HEK cells. It counts as cell-based, HEK293.
The species entered for data set [23] is Mus musculus. Description: Inhibition of PGE2 production in LPS-stimulated COX-2 knockout C57BL/6 mouse brain homogenate at 0.4 uM measured after 6 hrs. The format is functional. The method, boiled down:
as §2

The species named for data set [24] is Mus musculus. The experiment in a line: Ratio of IC50 for COX-mediated PGE2 production in C57BL/6 mouse brain homogenate measured after 6 hrs in absence of FAAH inhibitor URB532 to IC50 for COX-mediated PGE2 production in C57BL/6 mouse brain homogenate measured after 6 hrs in presence of FAAH inhibitor URB532. The format is tissue-based.
Data set [25] concerns the target T1, Transient receptor potential cation channel subfamily V member 1 (Homo sapiens, UniProt Q8NER1). The experiment in a line: Inhibition of TRPV1.
The species named for data set [26] is Mus musculus. The experiment in a line: Inhibition of COX-mediated PGE2 production in C57BL/6 mouse brain homogenate at 100 nM to 100 uM. It counts as tissue-based. The method, boiled down: as §4
For data set [27], the target named is T2, Prostaglandin G/H synthase 1 (Mus musculus, UniProt P22437).
T2 sequence (P22437 whole entry): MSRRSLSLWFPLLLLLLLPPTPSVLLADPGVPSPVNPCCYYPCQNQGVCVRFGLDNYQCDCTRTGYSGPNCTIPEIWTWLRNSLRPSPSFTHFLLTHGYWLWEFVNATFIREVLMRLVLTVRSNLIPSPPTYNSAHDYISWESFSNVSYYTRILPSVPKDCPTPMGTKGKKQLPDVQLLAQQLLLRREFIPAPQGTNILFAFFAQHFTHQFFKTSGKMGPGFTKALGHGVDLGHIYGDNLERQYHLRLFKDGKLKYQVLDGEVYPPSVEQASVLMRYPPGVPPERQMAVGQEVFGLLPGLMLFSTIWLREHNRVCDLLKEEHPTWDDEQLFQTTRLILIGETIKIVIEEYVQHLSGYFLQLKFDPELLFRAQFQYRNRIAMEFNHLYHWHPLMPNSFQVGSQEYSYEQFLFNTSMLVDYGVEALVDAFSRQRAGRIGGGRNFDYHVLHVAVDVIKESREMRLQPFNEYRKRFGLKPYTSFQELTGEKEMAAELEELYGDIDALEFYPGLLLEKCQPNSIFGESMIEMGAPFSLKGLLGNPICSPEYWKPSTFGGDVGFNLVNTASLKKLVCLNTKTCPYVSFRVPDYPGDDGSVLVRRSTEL
The experiment in a line: Inhibition of COX-1 in C57BL/6 mouse brain homogenate. It counts as tissue-based. The method, boiled down:
(§6)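 Brain homogenate from C57BL/6 mice was prepared on ice in 50 mM Tris pH 7.4 with 1 mM phenol and protease inhibitors. 20 µg of homogenate was incubated with inhibitor or vehicle. The reaction was started with 150 µM arachidonic acid at 37°C and stopped after 5 min with formic acid to pH 2.5. Prostanoids were extracted with ethyl acetate/hexane 7:1. PGE2 and 6-keto-PGF1α were measured by GC-MS/MS, and IC50 was determined.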

The target in data set [28] is T3, Prostaglandin G/H synthase 2 (Mus musculus, UniProt Q05769).
T3 sequence (Q05769 whole entry): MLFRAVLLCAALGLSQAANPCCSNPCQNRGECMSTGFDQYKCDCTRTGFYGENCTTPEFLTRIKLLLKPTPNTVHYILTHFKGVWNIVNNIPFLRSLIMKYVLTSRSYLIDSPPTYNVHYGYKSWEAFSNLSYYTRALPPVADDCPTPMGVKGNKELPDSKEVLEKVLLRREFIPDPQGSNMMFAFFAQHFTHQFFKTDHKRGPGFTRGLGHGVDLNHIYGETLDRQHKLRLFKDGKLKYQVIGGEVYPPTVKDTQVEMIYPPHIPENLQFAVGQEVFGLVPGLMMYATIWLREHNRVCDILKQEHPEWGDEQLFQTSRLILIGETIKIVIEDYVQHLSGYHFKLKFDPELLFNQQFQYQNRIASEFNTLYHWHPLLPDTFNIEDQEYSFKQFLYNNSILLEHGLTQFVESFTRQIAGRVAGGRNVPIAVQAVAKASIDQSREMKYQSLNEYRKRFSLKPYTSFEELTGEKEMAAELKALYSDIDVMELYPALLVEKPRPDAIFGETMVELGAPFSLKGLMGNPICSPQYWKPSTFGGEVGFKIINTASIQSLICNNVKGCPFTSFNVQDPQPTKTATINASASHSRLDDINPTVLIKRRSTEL
Description: Inhibition of COX-2 in C57BL/6 mouse brain homogenate. It counts as tissue-based. The method, boiled down: as §6

Data set [29] concerns the target T1, Transient receptor potential cation channel subfamily V member 1. Description: Agonist activity at TRPV1. The format is functional.

The term inhibition denotes the relative decrease from the control value, in per cent. The IC50 is the concentration that inhibits the measured activity by half. Broadly, the Ki is the dissociation constant of the complex between target and ligand, obtained from inhibition or displacement. The EC50 is the concentration that produces a half-maximal response. Higher therefore signals weaker potency.

T1 sequence (Q8NER1 whole entry): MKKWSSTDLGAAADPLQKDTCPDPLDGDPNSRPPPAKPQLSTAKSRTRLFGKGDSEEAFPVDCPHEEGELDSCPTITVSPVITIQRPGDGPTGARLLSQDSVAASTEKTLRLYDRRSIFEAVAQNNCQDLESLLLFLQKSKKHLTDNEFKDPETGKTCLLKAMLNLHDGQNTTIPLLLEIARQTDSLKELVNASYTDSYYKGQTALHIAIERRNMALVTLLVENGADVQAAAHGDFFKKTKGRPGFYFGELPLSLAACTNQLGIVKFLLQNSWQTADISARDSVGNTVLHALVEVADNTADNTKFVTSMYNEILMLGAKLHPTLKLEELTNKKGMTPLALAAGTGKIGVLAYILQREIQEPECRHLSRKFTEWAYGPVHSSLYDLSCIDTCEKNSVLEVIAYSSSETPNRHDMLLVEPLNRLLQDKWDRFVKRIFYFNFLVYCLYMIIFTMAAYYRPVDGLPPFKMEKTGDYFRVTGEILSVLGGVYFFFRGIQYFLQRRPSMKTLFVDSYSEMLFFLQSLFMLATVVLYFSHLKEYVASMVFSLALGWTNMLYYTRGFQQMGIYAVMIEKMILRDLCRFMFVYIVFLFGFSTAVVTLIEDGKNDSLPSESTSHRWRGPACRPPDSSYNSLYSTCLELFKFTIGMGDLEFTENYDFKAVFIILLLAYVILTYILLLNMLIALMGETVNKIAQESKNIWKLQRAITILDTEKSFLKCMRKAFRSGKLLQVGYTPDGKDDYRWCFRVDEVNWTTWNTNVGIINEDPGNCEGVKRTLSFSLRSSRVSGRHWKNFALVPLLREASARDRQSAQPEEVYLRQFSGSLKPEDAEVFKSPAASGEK
Sequence of Cannabinoid receptor 2 (P34972 whole entry): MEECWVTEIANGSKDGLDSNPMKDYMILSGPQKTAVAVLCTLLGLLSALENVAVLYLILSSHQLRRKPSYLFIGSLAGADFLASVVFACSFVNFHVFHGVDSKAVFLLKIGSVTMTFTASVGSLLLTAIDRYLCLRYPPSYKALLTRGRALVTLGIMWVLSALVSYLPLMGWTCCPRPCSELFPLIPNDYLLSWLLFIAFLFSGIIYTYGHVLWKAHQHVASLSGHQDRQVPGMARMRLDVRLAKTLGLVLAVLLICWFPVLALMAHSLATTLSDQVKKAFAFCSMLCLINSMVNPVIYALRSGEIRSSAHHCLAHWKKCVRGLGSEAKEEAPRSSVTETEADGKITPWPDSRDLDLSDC
Sequence of Cannabinoid receptor 1 (P21554 whole entry): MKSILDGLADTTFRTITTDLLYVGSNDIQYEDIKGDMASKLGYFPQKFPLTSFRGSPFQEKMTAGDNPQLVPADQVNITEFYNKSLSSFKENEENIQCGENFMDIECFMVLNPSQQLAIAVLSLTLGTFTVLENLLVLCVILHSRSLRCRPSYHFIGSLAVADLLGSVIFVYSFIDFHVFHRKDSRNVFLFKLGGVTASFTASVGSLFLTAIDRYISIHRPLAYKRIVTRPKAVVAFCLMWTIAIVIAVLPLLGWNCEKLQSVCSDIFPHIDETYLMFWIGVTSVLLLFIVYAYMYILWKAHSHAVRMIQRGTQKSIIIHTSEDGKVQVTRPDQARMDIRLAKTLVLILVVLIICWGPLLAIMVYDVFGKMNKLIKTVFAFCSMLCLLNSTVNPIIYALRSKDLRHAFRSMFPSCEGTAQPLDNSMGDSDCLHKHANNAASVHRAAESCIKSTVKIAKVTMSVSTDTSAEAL

Consider `Cc1c(N(C)CS(=O)(=O)[O-])c(=O)n(-c2ccccc2)n1C.[Na+]` [DIPYRONE SODIUM], for which the Drug metabolism entry in data set [1], in data set [2], in data set [3], in [4], in data set [5] and in [6] was “Active” in each case. The Drug metabolism entry in data set [7], in data set [8], in [9], in [10], in data set [11] and in data set [12] was “Active” in each case.
For the compound `CCCCC/C=C\C/C=C\C/C=C\C/C=C\CCCC(=O)N(C)c1c(C)n(C)n(-c2ccccc2)c1=O`, the inhibition entry in data set [13] is “Active”. For the same compound, the IC50 in data set [14] was 0.107 µM; in data set [15] it was 0.355 µM; in data set [17], 13.2 µM; in data set [19] it was 5.2 µM; in data set [21] it was 0.058 µM. For the same compound, the inhibition entry in data set [16] is “Dose-dependent effect”; in [18] it was “Dose-dependent effect”; in data set [23], 30%. For the same compound, the Ki is 3 µM in data set [20] and 7.8 µM in data set [22]. Also, the Ratio IC50 in data set [24] is greater than 200.
Turning to `CCCCC/C=C\C/C=C\C/C=C\C/C=C\CCCC(=O)Nc1c(C)n(C)n(-c2ccccc2)c1=O`, the inhibition entry in [25] and in data set [26] was “inactive” each time. The inhibitory constant (Ki) in data set [20] stood at 5.4 µM; in [22], 2.9 µM.
`Cc1c(N)c(=O)n(-c2ccccc2)n1C` [AMPYRONE]: the IC50 in data set [27] and in data set [28] was 1000 µM in each case.
In data set [29], `CCCCC/C=C\C/C=C\C/C=C\C/C=C\CCCC(=O)Nc1ccc(O)cc1` registered a concentration for a half-maximal effect (EC50) of 0.026 µM.
